STAT1 act: STAT1 signaling activators, primary screen, cell-based, HTS, luciferase reporter; activation (% of control), % at 5.5 µM; NIH 3T3 STAT1-luciferase reporter, IFN-gamma, luminescence; 100% = IFN-gamma alone, no compound; 2.6% of 200,000 active;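 active = activation above the screen-wide mean activation plus 3 SD, cut at about 130% in these data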;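 note: raw ratio to IFN-gamma control signal so 100% means no change and 0% no light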
STAT3 activator: IL-6 driven STAT3 reporter potentiators, primary screen, U3A cells, luciferase, luminescence, MLSCN library; 0.91% of 190,000 active; IL-6 STAT3-luciferase reporter; 100% = signal with IL-6 EC80 alone; activation (% of control), % at 5.6 µM; AID 871, 2007;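 active = activation above the screen-wide mean of compound activation plus 3 SD, cut at about 130% in these data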;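 note: 0% = background luminescence of wells with medium and substrate only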
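Material: STAT1-lacking human U3A cells, STAT3 luciferase reporter | Benchmarks: IL-6-only wells as 100% reference | Probe or stimulus: IL-6 (33 ng/mL) | Timing: Compound 1 h, then IL-6 6 h at 37 °C | Detection: Luminescence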
STAT3 inh: IL-6 driven STAT3 reporter inhibitors, primary screen, U3A cells, luciferase, luminescence, MLSCN library; IL-6 STAT3-luciferase reporter; host cell line lacks STAT1; inhibition, % at 5.5 µM; 0.89% of 190,000 active;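 active = inhibition above the mean inhibition across all screened compounds plus 3 SD, cut at about 44% in these data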;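 note: 0% = DMSO only wells and 100% = 100 µM nifuroxazide control wells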
STAT1 inh: STAT1 signaling inhibitors, primary screen, cell-based, HTS, luciferase reporter. 0.35% of 200,000 active. NIH 3T3 STAT1-luciferase reporter, IFN-gamma, luminescence. inhibition, % at 5.5 µM. AID 920, 2007;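 active = inhibition above a set limit, the mean inhibition across all tested compounds plus 3 SD, cut at about 34% in these data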;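 note: 0% = IFN-gamma with DMSO and 100% = IFN-gamma with 300 µM nifuroxazide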
HSV augment: enhancers of HSV replication in host cells, fold increase, host cell viability | HSV replication augmentation in cells | maximum fold increase | 0.005% of 220,000 active; in the data active = maximum fold increase above about 1.5; tested in PC3 cells
Cl transport mod: KCC2 cotransporter modulators, thallium flux, primary screen, cell-based, HEK293 KCC2, FluoZin-2 fluorescence, MLSMR. Solute carrier family 12 member 5 (Homo sapiens), Q9H2X9. KCC2 cells, thallium flux FluoZin-2 fluorescence. B-score of Tl+ flux slope (higher = more flux/activation; lower = inhibition) at 10 µM. 2.2% of 190,000 active. AID 1456, 2008;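 active = thallium flux slope and its plate-corrected score both differing from the plate sample mean at a set confidence after two filtering rounds, in either direction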;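 note: slope of fluorescence scaled to starting intensity during 10 to 20 s after thallium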
The depositor's hits bear a star; i = inactive; ? = inconclusive; · = not tested or not shown. In the library only some 5.5% were active in any assay of this set; here they are far more common.

SMILES | STAT1 act | STAT3 activator | STAT3 inh | STAT1 inh | HSV augment | Cl transport mod
COc1ccccc1Nc1nc(N)nc(CSc2nccn2C)n1 | 109 | 99 | 5 | -12 | i | -0.19
Cc1ccc(NC(=O)C2CCCN(c3ncccn3)C2)cc1F (stereo unspecified) | 149* | 112 | -11 | -53 | i | -0.21
O=c1[nH]c(=O)n(Cc2ccco2)c2c1C(C(F)(F)F)(C(F)(F)F)N=C(c1ccc(F)cc1)N2 | 59 | 60 | 51* | 45* | i | -0.49
Cc1[nH]n(-c2ccccc2)c(=O)c1/C=N/N1CCOCC1 | · | · | · | · | i | 0.69
COc1ccc(CC(=O)NNC(=O)COc2ccc(Br)cc2C)cc1OC | 104 | 99 | 6 | -5 | i | 0.62
O=C(CCCN1C(=O)CCC1=O)Nc1ccc2c(c1)OCO2 | 99 | 95 | 10 | 1 | i | 0.33
CC1=NN(C(C#N)c2cccc([N+](=O)[O-])c2)C(C)(C)C1 (stereo unspecified) | 103 | 100 | -2 | -3 | i | 0.46
Cc1cc(C(=O)CSc2nnnn2-c2ccccc2)c(C)n1CC1CCCO1 (stereo unspecified) | 139* | 105 | 0 | -43 | i | 0.96
COc1cc(C(=O)O/N=C(\N)c2ccccn2)cc(OC)c1OC | · | · | · | · | i | -0.47
CNc1cc([N+](=O)[O-])ccc1N/C=C/C(=O)c1ccc2c(c1)OCO2 | 135* | 135* | -38 | -39 | i | 0.24
COc1ccc(C(=O)O/N=C(/c2ccccc2)c2ccncc2)cc1 | 117 | 109 | -8 | -19 | i | 0.19
O=C(O)c1ccc2c(c1)C(=O)N(c1cccc(-c3nc4ccccc4s3)c1)C2=O | 130* | 88 | 18 | -34 | i | -1.3
N#CC1=C(N)C(C#N)(C#N)C(c2cccnc2)C2CC(c3ccccc3)CC=C12 (stereo unspecified) | 97 | 114 | -11 | 3 | i | -2.6*
CCNC(=O)COC(=O)/C=C/c1ccccc1[N+](=O)[O-] | 85 | 92 | 6 | 16 | i | 0.38
O=C(O)CC1(CC(=O)Nc2ccc3ccccc3n2)CCCCC1 | · | · | · | · | i | 0.027
Cc1cc(C)nc(S/C=C/C(=O)c2ccccc2F)n1 | · | · | · | · | i | -0.47
Cc1ccc(-n2cnc3cc(NCc4cccs4)ccc32)cc1 | 120 | 93 | 8 | -31 | i | ·
CCOC(=O)c1c(C)n(OCc2ccccc2)c2ccc3c(no[n+]3[O-])c12 | 109 | 102 | 2 | -11 | i | 0.013
Cc1ccc(C(=O)Nc2ccc3c(c2)ncn3C)cc1 | 139* | 95 | 7 | -42 | · | ·
CC(C)(C)NS(=O)(=O)c1cnc(Cl)c(Cl)c1 | 103 | 97 | 12 | -3 | i | ·
OCC1(CCc2ccccc2)CCN(Cc2cccn2-c2cccnc2)CC1 | 107 | 108 | -2 | -10 | i | 0.65
COc1ccc(OC)c(-c2cc(C(=O)Nc3cc(C)n(Cc4ccc(Cl)cc4)n3)no2)c1 | 105 | 114 | -15 | -5 | i | ·
Cc1ccc(NC(=O)c2ccccc2)cc1 | 135* | 100 | 2 | -40 | i | 0.36
c1ccc(-c2cnc(CSc3nnc4ccccn34)o2)cc1 | 137* | 102 | 2 | -38 | i | 0.052
CC(=C\C(=O)O)/C(=C/c1ccccc1)C(=O)O | 96 | 97 | 4 | 4 | i | -0.1
SMILES | STAT1 act | STAT3 activator | STAT3 inh | STAT1 inh | HSV augment | Cl transport mod
COc1ccc(NC(=O)CC2C(=O)N(c3cccc(OC)c3)C(=O)N2Cc2ccco2)cc1 (stereo unspecified) | 107 | 100 | 2 | -8 | i | -0.49
COC(=O)c1ccc(N=Nc2ccccc2)cc1 | 132* | 91 | 13 | -35 | i | 0.24
Cc1c(C(=O)N2CCC(C)CC2)oc2ccc(S(=O)(=O)N3CCC4(CC3)OCCO4)cc12 | 105 | 98 | 3 | -1 | i | 0.59
Cc1ccc(S(=O)(=O)n2nnc3ccccc32)c(C)c1C | 103 | 108 | -5 | -6 | i | 1.6
CN1CCN(c2nc(-c3ccco3)cc(C(F)(F)F)n2)CC1 | 98 | 84 | 23 | 2 | i | ·
CCOCC(=O)Nc1cc(C(=O)NCCc2ccccc2)ccc1Cl | 130* | 100 | 3 | -35 | i | ·
N#Cc1c(-c2ccccc2)nc(SCC(=O)Nc2ccccc2)[nH]c1=O | 95 | 97 | 7 | 6 | i | -4.8*
CSc1ccccc1NC(=O)C(=O)c1c[nH]c2ccccc12 | 149* | 129 | -26 | -57 | i | 0.13
CSc1cccc(NC(=O)c2ccccn2)c1 | 142* | 90 | 16 | -49 | i | -0.024
O=C(COC(=O)c1cncc(Br)c1)NC1CCCC1 | 100 | 97 | 5 | -1 | i | -0.055
CC(=O)Nc1ccc(SCC(=O)c2c(N)n(Cc3ccccc3)c(=O)n(C)c2=O)cc1 | · | · | · | · | ? | -3.1
CCNc1c([N+](=O)[O-])ncn1C | 101 | 105 | 1 | -1 | i | ·
Cc1ccc(N=Nc2ccc(O)c3ncccc23)cc1 | 103 | 124 | -32 | -3 | i | 11*
CCC1(C)N=C(c2ccc3c(c2)OCO3)CC(c2ccccc2O)N1 (stereo unspecified) | 93 | 144* | -44 | 7 | i | 0.59
CCOC(=O)/C=C/c1cnn(-c2ccccc2)c1 | 138* | 96 | 3 | -40 | i | -0.71
Cc1c(Cl)cccc1NC(=S)NCc1ccco1 | · | · | · | · | i | 0.012
COC(=O)CC1SC(=O)NC1=Nc1cccc(C)c1 (stereo unspecified) | 100 | 100 | 0 | 0 | i | -0.39
Cc1ccccc1C(=O)N/N=C/c1ccc([N+](=O)[O-])s1 | 77 | 73 | 34 | 25 | i | 5.2*
COc1ccc(NC(=S)c2ccc(N(C)C)cc2)cc1 | 149* | 81 | 25 | -54 | i | 0.071
COc1ccc(F)cc1C(=O)C1CCCN(Cc2ccc(Sc3nncn3C)o2)C1 (stereo unspecified) | 96 | 113 | -8 | 5 | i | 0.15
COc1ccc(OC)c(/C=C/C(=O)Nc2ccc3c(c2)CCC3)c1 | 106 | 96 | 1 | -7 | i | -0.037
Cc1cc2[nH]c3c(c[n+](C)c4ccccc34)c2cc1C | 221* | 151* | -53 | -133 | i | -0.7
Cc1cc(C2=NNC(=NC3CCCCC3)SC2)c(C)n1-c1c(C)n(C)n(-c2ccccc2)c1=O | 99 | 111 | -13 | 2 | i | -0.28
O=C(O)c1cccc(NC(=S)N/N=C/c2ccccn2)c1 | 26 | 27 | 91* | 79* | i | 1.6
